Reference: ChEMBL document CHEMBL3232803, “Optimization of potency and pharmacokinetic properties of tetrahydroisoquinoline transient receptor potential melastatin 8 (TRPM8) antagonists” (J Med Chem, 2014)

Legend:
Type in all cases: ADME, organism-based
[1] = Volume of distribution at steady state in Sprague-Dawley rat at 2 mg/kg, iv by LC-MS/MS analysis; set-up: dose 2 mg/kg, route intravenous; settings: in vivo, read-out: Vdss
Summary of the method: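 Fed male Sprague−Dawley rats (n = 3) dosed iv at 2 mg/kg in DMSO. Plasma sampled up to 16 h, quantified by LC-MS/MS. Noncompartmental analysis of total plasma concentration-time data.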

[2] = Cmax in Sprague-Dawley rat at 5 mg/kg, po by LC-MS/MS analysis; set-up: dose 5 mg/kg, route oral; settings: in vivo
Summary of the method: (§1)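 Fasted male Sprague−Dawley rats (n = 3) given oral gavage as a suspension in 5% Tween 80/Oraplus. Blood sampled up to 16 h post dose, plasma prepared by centrifugation and assayed by LC-MS/MS. Total plasma concentration-time data analysed by noncompartmental methods.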

[3] = AUC (0 to infinity) in Sprague-Dawley rat at 5 mg/kg, po by LC-MS/MS analysis; set-up: time infinity, dose 5 mg/kg, route oral; settings: plasma; summary of the method: as §1
[4] = Oral bioavailability in Sprague-Dawley rat at 5 mg/kg by LC-MS/MS analysis; settings: in vivo; summary of the method: as §1
[5] = Tmax in Sprague-Dawley rat at 5 mg/kg, po by LC-MS/MS analysis; set-up: dose 5 mg/kg, route oral; settings: in vivo; summary of the method: as §1
[6] = Plasma concentration in unilateral cartoid artery cannulated Sprague-Dawley rat model at 3 mg/kg, po after […]; set-up: dose 3 mg/kg, route oral
[7] = Oral bioavailability in Sprague-Dawley rat; settings: in vivo
Summary of the method: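 Male Sprague−Dawley rats, n = 3 per group. Iv arm: fed animals, 2 mg/kg in DMSO. Oral arm: fasted animals, 5 or 10 mg/kg by gavage as a suspension in 5% Tween 80/Oraplus. Plasma sampled to 16 h, measured by LC-MS/MS, analysed noncompartmentally.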

Vd [1]	Cmax [2]	AUC(0-inf) [3]	bioavailability [4]	Tmax [5]	concentration at […] [6]	bioavailability [7]	Compound
1.7 L/kg	3860 nM	71.9 µM·h	51%	5.3 h	1270 nM	–	C[C@H](NC(=O)N1CCc2cccnc2[C@H]1c1ccc(C(F)(F)F)c(F)c1)C(F)(F)F
3 L/kg	1670 nM	12.1 µM·h	67%	–	–	–	C[C@H](NC(=O)N1CCc2ccccc2[C@H]1c1ccc(C(F)(F)F)c(F)c1)C(F)(F)F
2.7 L/kg	1580 nM	12 µM·h	–	–	–	–	C[C@H](NC(=O)N1CCc2cccnc2[C@H]1c1ccc(C(F)(F)F)cc1)C(F)(F)F
–	–	–	–	–	–	70%	N#Cc1ccc(NC(=O)N2CCc3cccnc3[C@H]2c2ccc(C(F)(F)F)cc2)cc1
